Source: ChEMBL document CHEMBL3085764, “Azole-carbodithioate hybrids as vaginal anti-Candida contraceptive agents: design, synthesis and docking studies” (Eur J Med Chem, 2013)
≈ marks a conversion by molar mass, not a printed value.

Legend:
Pseudomonas aeruginosa = assay: Antibacterial activity against Pseudomonas aeruginosa ATCC BAA-427 after 48 hrs by broth microdilution technique; format: functional; conditions: ATCC BAA-427, 48 h
Method in brief: (§1)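 Broth microdilution following NCCLS guidelines in Mueller Hinton broth. Inoculum held at 1-5 × 10^3 cfu/mL. Plates incubated at 35 °C in a moist, dark chamber for 48 h. MIC and IC50 read spectrophotometrically at 492 nm.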

Candida parapsilosis = assay: Antifungal activity against Candida parapsilosis ATCC 22019 after 48 hrs by broth microdilution technique; format: functional, organism-based; conditions: Lodderomyces parapsilosis, ATCC 22019, 48 h
Method in brief: (§2)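 MIC by broth microdilution following NCCLS guidelines, in RPMI 1640 buffered with MOPS. Starting inoculum 1-5 × 10^3 CFU/mL. Plates incubated at 35 °C. MIC and IC50 read spectrophotometrically at 492 nm after 48 h.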

[1] = Spermicidal activity in human semen assessed as sperm immobilization at 0.1 % w/v up to 30 seconds by phase contrast microscopy; format: functional
Escherichia coli = assay: Antibacterial activity against Escherichia coli ATCC 9637 after 48 hrs by broth microdilution technique; format: functional; conditions: ATCC 9637, 48 h; method in brief: as §1
Aspergillus fumigatus = assay: Antifungal activity against Aspergillus fumigatus after 48 hrs by broth microdilution technique; format: functional, organism-based; method in brief: as §2
Klebsiella pneumoniae = assay: Antibacterial activity against Klebsiella pneumoniae after 48 hrs by broth microdilution technique; format: functional; method in brief: as §1
Candida albicans [2] = assay: Antifungal activity against Candida albicans clinical isolate after 48 hrs by broth microdilution technique; format: functional, organism-based; method in brief: as §2
Candida albicans [3] = assay: Antifungal activity against Candida albicans clinical isolate CDRI after 48 hrs by broth microdilution technique; format: functional, organism-based; method in brief: as §2
Trichomonas vaginalis = assay: Trichomonacidal activity against Trichomonas vaginalis after 48 hrs by trypan blue exclusion assay; format: functional; conditions: read-out: MEC
Method in brief: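 T. vaginalis in log phase, grown in TYM with 10% FCS, vitamin mixture and penicillin/streptomycin at 37 °C. DMSO stocks ([…]) serially diluted in TYM down to 0.1 µg/mL; DMSO/TYM vehicle controls. 5 × 10^4 trophozoites added and incubated anaerobically at 37 °C. Viability checked by trypan blue from 3 to 48 h. MIC = lowest concentration killing all cells by 48 h. Three repeats.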

[4] = Spermicidal activity in human semen assessed as sperm immobilization at 1.0 % w/v up to 30 seconds by phase contrast microscopy; format: functional
Candida albicans [5] = assay: Antifungal activity against Candida albicans ATCC 10231 after 48 hrs by broth microdilution technique; format: functional, organism-based; conditions: ATCC 10231, 48 h; method in brief: as §2
[6] = tested on: Trichophyton mentagrophytes; assay: Antifungal activity against Trichophyton mentagrophytes after 48 hrs by broth microdilution technique; format: functional, organism-based; method in brief: as §2
Candida albicans [7] = assay: Antifungal activity against Candida albicans MTCC 183 after 48 hrs by broth microdilution technique; format: functional, organism-based; conditions: MTCC 183, 48 h; method in brief: as §2
Sporothrix schenckii = assay: Antifungal activity against Sporothrix schenckii after 48 hrs by broth microdilution technique; format: functional, organism-based; method in brief: as §2
Staphylococcus aureus = assay: Antibacterial activity against Staphylococcus aureus ATCC 25923 after 48 hrs by broth microdilution technique; format: functional; conditions: ATCC 25923, 48 h; method in brief: as §1
Cryptococcus neoformans = assay: Antifungal activity against Cryptococcus neoformans after 48 hrs by broth microdilution technique; format: functional, organism-based; method in brief: as §2
Candida albicans [8] = assay: Antifungal activity against Candida albicans after 48 hrs by broth microdilution technique; format: functional, organism-based; method in brief: as §2

| SMILES | MIC (Pseudomonas aeruginosa) [µg/mL] | IC50 (Candida parapsilosis) [µg/mL] | Activity [1] [%] | MIC (Escherichia coli) [µg/mL] | IC50 (Aspergillus fumigatus) [µg/mL] | MIC (Klebsiella pneumoniae) [µg/mL] | IC50 (Candida albicans [2]) [µg/mL] | IC50 (Candida albicans [3]) [µg/mL] | minimal effective concentration (Trichomonas vaginalis) [µg/mL] | Activity [4] [%] | IC50 (Candida albicans [5]) [µg/mL] | IC50 [6] [µg/mL] | IC50 (Candida albicans [7]) [µg/mL] | IC50 (Sporothrix schenckii) [µg/mL] | MIC (Staphylococcus aureus) [µg/mL] | IC50 (Cryptococcus neoformans) [µg/mL] | IC50 (Candida albicans [8]) [µg/mL] |
| --- | --- | --- | --- | --- | --- | --- | --- | --- | --- | --- | --- | --- | --- | --- | --- | --- | --- |
| CSC(=S)n1ccnc1 | ≥ 50 | > 50 | 0 | ≥ 50 | > 50 | ≥ 50 | > 50 | > 50 | > 200 | 100 | > 50 | > 50 | > 50 | > 50 | ≥ 50 | > 50 | 5.75 (≈ 36.3 µM) |
| N#CCCCSC(=S)n1ccnc1 | ≥ 50 | 5.27 (≈ 24.9 µM) | 92 | ≥ 50 | > 50 | ≥ 50 | 10.8 (≈ 51 µM) | 43.5 (≈ 206 µM) | > 200 | 100 | > 50 |  | > 50 | > 50 | ≥ 50 | > 50 | > 50 |
| C=CCSC(=S)n1ccnc1 | ≥ 50 | 2.09 (≈ 11.3 µM) | 0 | ≥ 50 | > 50 | ≥ 50 | 1.8 (≈ 9.77 µM) | 3.94 (≈ 21.4 µM) | > 200 | 100 | 7.26 (≈ 39.4 µM) | 4.43 (≈ 24 µM) | 6.79 (≈ 36.8 µM) | 4.96 (≈ 26.9 µM) | ≥ 50 | 5.75 (≈ 31.2 µM) | > 50 |
| CCCCCCCCSC(=S)n1ccnc1 | ≥ 50 | > 50 | 80 | ≥ 50 | 6.21 (≈ 24.2 µM) | ≥ 50 | 1.06 (≈ 4.13 µM) | 31.4 (≈ 122 µM) | > 200 | 100 | 7.68 (≈ 29.9 µM) | 1.48 (≈ 5.77 µM) | 4.61 (≈ 18 µM) |  | ≥ 50 | > 50 | 5.72 (≈ 22.3 µM) |
| CCCCCCCCCCCCCCCCSC(=S)n1ccnc1 | ≥ 50 | > 50 | 0 | ≥ 50 | > 50 | ≥ 50 | > 50 | > 50 | > 200 | 100 | > 50 | 18.4 (≈ 50 µM) | > 50 | > 50 | ≥ 50 | > 50 | > 50 |
| O=C1c2ccccc2C(=O)N1CCSC(=S)n1ccnc1 | ≥ 50 | > 50 | 0 | ≥ 50 | > 50 | ≥ 50 | 16 (≈ 50.5 µM) | 30.9 (≈ 97.5 µM) | > 200 | 100 | 19.5 (≈ 61.5 µM) | 6.15 (≈ 19.4 µM) | 11.1 (≈ 34.9 µM) | 4.17 (≈ 13.1 µM) | ≥ 50 | 28.6 (≈ 90.1 µM) | 5.45 (≈ 17.2 µM) |
| CSC(=S)n1ccnc1C | ≥ 50 | > 50 | 0 | ≥ 50 | > 50 | ≥ 50 | 25.9 (≈ 151 µM) | > 50 | > 200 | 100 | 36.8 (≈ 214 µM) | 11.7 (≈ 67.8 µM) | 37.3 (≈ 216 µM) | 4.41 (≈ 25.6 µM) | ≥ 50 | 9.1 (≈ 52.8 µM) | 7.24 (≈ 42 µM) |
| Cc1nccn1C(=S)SCCCC#N | ≥ 50 | > 50 | 0 | ≥ 50 | > 50 | ≥ 50 | > 50 | 47.7 (≈ 212 µM) | > 200 | 95 | > 50 | 24.9 (≈ 111 µM) | 41 (≈ 182 µM) | > 50 | ≥ 50 | > 50 | 36 (≈ 160 µM) |
| N#CCCCSC(=S)n1cnc2ccccc21 | ≥ 50 | > 50 | 0 | ≥ 50 | > 50 | ≥ 50 | > 50 | 3.86 (≈ 14.8 µM) | > 200 | 100 | > 50 |  | > 50 |  | ≥ 50 | > 50 | > 50 |
| C=CCSC(=S)n1cnc2ccccc21 | ≥ 50 | > 50 | 0 | ≥ 50 | > 50 | ≥ 50 | > 50 | 39.3 (≈ 168 µM) | > 200 | 100 | > 50 | > 50 | 40.1 (≈ 171 µM) |  | ≥ 50 | > 50 | > 50 |
| Cn1nnc2ccccc21 | ≥ 50 | > 50 | 0 | ≥ 50 | > 50 | ≥ 50 | > 50 | > 50 | > 200 | 0 | > 50 | > 50 | > 50 | 1.58 (≈ 11.9 µM) | ≥ 50 | > 50 | > 50 |
| OC(Cn1cncn1)(Cn1cncn1)c1ccc(F)cc1F [FLUCONAZOLE] |  | 0.46 (≈ 1.5 µM) |  |  | 0.38 (≈ 1.24 µM) |  |  |  |  |  |  | 0.06 (≈ 0.196 µM) | 0.21 (≈ 0.686 µM) | 0.08 (≈ 0.261 µM) |  |  |  |
| Cc1ncc([N+](=O)[O-])n1CCO [METRONIDAZOLE] |  |  | 0 |  |  |  |  |  | 2 | 0 |  |  |  |  |  |  |  |
